# Data reported in paper PMC6661244 (Investigative Radiology, 2019).
# “Also recorded” adds a separate entry of the source.
# How the values were obtained:
# Osmolality = type: physicochemical; conditions: 0.5-M solution; Guerbet measurements
# Summary of the method: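 Vapour-pressure osmometry on a 0.5 M solution, triplicate readings. The osmometer was calibrated before each use with 100, 290 and 1000 mOsm/kg H2O standards.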
# Viscosity = type: physicochemical; conditions: 0.5 M
# Summary of the method: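 Cone-and-plate rotational rheometry (60 mm, 2° cone) on a 0.5 M solution at 37°C. Shear rate was recorded at applied stresses of 1–5 Pa, and viscosity was taken from the slope of stress versus shear rate.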
# [1] = Nuclear magnetic relaxation dispersion; type: physicochemical
# [2] = type: physicochemical; conditions: 2.5 mM GBCA and ZnCl2, phosphate buffer pH 7, 335 mM, 37°C, 0.47 T, up to 5 days
# [3] = Metabolism: HPLC analysis of plasma and urine samples; type: in vivo; conditions: Beagle dogs, 0.2 mmol Gd/kg IV
# Summary of the method: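 Urine and plasma from Beagle dogs given a 153Gd-labelled test compound (0.2 mmol Gd/kg IV) were analysed by radio-HPLC. Separation used a C18 column at 4°C, with detection by a flow scintillation analyser.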
# [4] = tested on: hepatic colorectal metastases; conditions: rats, 0.1 mmol Gd/kg intravenously, 9.4 T, compared with gadobutrol; cited from earlier work
Structure (SMILES),Osmolality at 37°C at marketed concentration (Osmolality) [mOsm/kg H2O],Viscosity at 37°C (Viscosity) [mPa·s],"Relaxivity r1 at 37°C ([1]; 3 T, in human serum, extrapolated from NMRD profiles) [mM⁻¹ s⁻¹]","r1 relaxivity (NMRD profile) ([1]; 300 MHz, ie, 7 T field, water, 37°C) [mM⁻¹ s⁻¹]",r1(t)/r1(t0) ratio over time in the presence of Zn^2+ and phosphate [2],Metabolites in plasma and urine samples (HPLC) [3],Lesion enhancement [4]
"O=C(CCC(C(=O)[O-])N1CCN(C(CCC(=O)NCC(O)CO)C(=O)[O-])Cc2cccc(n2)CN(C(CCC(=O)NCC(O)CO)C(=O)[O-])CC1)NCC(O)CO.[Gd+3] (centres unmarked) [Gadopiclenol, gadolinium chelate of 2,2′,2″-(3,6,9-triaza-1(2,6)-pyridinacyclodecaphane-3,6,9-triyl)tris(5-((2,3-dihydroxypropyl)amino)-5-oxopentanoic acid)]",843,7.6,11.6,10.68,remained constant,No metabolites were found; also recorded: only unchanged gadopiclenol,significantly better lesions enhancement
"CNC[C@H](O)[C@@H](O)[C@H](O)[C@H](O)CO.O=C([O-])CN1CCN(CC(=O)[O-])CCN(CC(=O)O)CCN(CC(=O)[O-])CC1.[Gd+3] [Gadoterate (Meglumine Salt), reference compound]",,,,,remained constant,,
